How the values were obtained:
[1] = target: T1, Melanin-concentrating hormone receptor 1 (Rattus norvegicus, UniProt P97639); test: Binding affinity to chimeric rat/human MCH1R stably expressed in HEK293 cells; format: cell-based
Outline: (§1)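 Each value is the average of at least two replicate determinations.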

[2] = Intrinsic clearance in human liver microsomes; format: ADME, Microsome
Outline: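 Intrinsic human clearance was determined in human liver microsomes. Standard error is estimated below 10%, based on a reference compound run as a standard.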

[3] = target: T2, Voltage-gated inwardly rectifying potassium channel KCNH2 (Homo sapiens, UniProt Q12809); test: Displacement of [3H]dofetilide from human ERG channel
[4] = Brain concentration in Sprague-Dawley rat at 10 mg/kg, po after 1 hour; format: ADME, organism-based; design: dose 10 mg/kg, route oral; settings: read-out: Drug uptake
Outline: (§2)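 Rats dosed 10 mg kg-1 orally and 2.5 mg kg-1 iv. AUC and Cmax come from the oral dose. Brain levels were measured 1 h and 4 h after oral dosing and expressed as brain/plasma ratios at those times. Vd, clearance and t1/2 were derived from the same dosing.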

[5] = Volume of distribution in Sprague-Dawley rat at 10 mg/kg, po and 2.5 mg/kg, iv; format: ADME, organism-based; settings: in vivo, read-out: Vdss; outline: as §2
[6] = Cmax in Sprague-Dawley rat plasma at 10 mg/kg, po; format: ADME, organism-based; design: dose 10 mg/kg, route oral; outline: as §2
[7] = target: T1, Melanin-concentrating hormone receptor 1; test: Activity at chimeric rat/human MCH1R by accumulation of GTPgammaS; outline: as §1
[8] = Bioavailability in Sprague-Dawley rat at 10 mg/kg, po and 2.5 mg/kg, iv; format: ADME, organism-based; settings: in vivo
[9] = Brain to plasma ratio in Sprague-Dawley rat at 10 mg/kg, po and 2.5 mg/kg, iv after 1 hour; format: ADME, organism-based; outline: as §2
[10] = Brain to plasma ratio in Sprague-Dawley rat at 10 mg/kg, po and 2.5 mg/kg, iv after 4 hours; format: ADME, organism-based; outline: as §2
[11] = Half life in Sprague-Dawley rat at 10 mg/kg, po and 2.5 mg/kg, iv; format: ADME, organism-based; settings: in vivo; outline: as §2
[12] = Brain concentration in Sprague-Dawley rat at 10 mg/kg, po after 4 hours; format: ADME, organism-based; design: dose 10 mg/kg, route oral; settings: read-out: Drug uptake; outline: as §2
[13] = Clearance in Sprague-Dawley rat at 10 mg/kg, po and 2.5 mg/kg, iv; format: ADME, organism-based; settings: in vivo
[14] = AUC in Sprague-Dawley rat at 10 mg/kg, po; format: ADME, organism-based; design: dose 10 mg/kg, route oral; settings: plasma; outline: as §2
[15] = target: Melanin-concentrating hormone receptor 1 (Rattus norvegicus) (UniProt P97639); test: Inhibition of chimeric rat/human MCH1R at 10 uM
Outline: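 Single-concentration test at 10 µM, reported as percent inhibition of MCH1R; values averaged from at least two replicates.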

[16] = Selectivity for MCH1R over muscarinic M3R
[17] = target: T2, Voltage-gated inwardly rectifying potassium channel KCNH2; test: Affinity for human ERG channel by patch clamp assay; format: functional
CYP3A4 = CYP3A4 (Homo sapiens, UniProt P08684); test: Inhibition of cytochrome P450 3A4 at 5 uM; format: ADME; settings: read-out: Activity
[18] = target: Muscarinic acetylcholine receptor M3 (Homo sapiens, UniProt P20309); test: Binding affinity to muscarinic M3R
CYP2D6 = CYP2D6 (Homo sapiens, UniProt P10635); test: Inhibition of cytochrome P450 2D6 at 5 uM; format: ADME; settings: read-out: Activity
[19] = Plasma concentration in Sprague-Dawley rats at 1 mg/kg after 1 day; format: ADME, organism-based; design: dose 1 mg/kg; settings: rat
[20] = target: T3, Muscarinic acetylcholine receptor M1 (Homo sapiens, UniProt P11229); test: Binding affinity to muscarinic M1R
T3 sequence (P11229 whole entry): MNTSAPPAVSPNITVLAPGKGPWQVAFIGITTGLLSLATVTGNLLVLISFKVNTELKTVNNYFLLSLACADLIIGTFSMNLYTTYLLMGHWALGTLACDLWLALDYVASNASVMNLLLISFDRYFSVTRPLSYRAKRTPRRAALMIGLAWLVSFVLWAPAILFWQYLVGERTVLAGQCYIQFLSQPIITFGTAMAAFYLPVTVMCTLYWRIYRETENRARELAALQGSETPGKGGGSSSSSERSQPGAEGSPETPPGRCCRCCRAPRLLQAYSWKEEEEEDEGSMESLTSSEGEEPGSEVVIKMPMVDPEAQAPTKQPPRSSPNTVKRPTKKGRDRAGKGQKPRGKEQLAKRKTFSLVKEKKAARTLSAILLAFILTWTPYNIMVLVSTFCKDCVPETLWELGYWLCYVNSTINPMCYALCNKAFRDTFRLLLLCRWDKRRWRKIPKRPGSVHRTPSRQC

[21] = Plasma concentration in Sprague-Dawley rats at 1 mg/kg after 14 days; format: ADME, organism-based; design: dose 1 mg/kg; settings: rat

T1 sequence (P97639 whole entry, looked up): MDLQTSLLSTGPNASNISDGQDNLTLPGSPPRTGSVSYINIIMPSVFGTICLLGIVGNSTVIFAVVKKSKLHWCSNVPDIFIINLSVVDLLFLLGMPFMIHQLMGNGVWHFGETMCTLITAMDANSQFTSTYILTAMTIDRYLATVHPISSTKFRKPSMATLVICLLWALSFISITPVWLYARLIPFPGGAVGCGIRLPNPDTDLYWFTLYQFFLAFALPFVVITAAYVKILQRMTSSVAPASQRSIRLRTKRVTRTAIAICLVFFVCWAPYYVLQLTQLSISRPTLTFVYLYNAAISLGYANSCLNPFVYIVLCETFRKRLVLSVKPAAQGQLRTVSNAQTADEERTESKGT
T2 sequence (Q12809 whole entry): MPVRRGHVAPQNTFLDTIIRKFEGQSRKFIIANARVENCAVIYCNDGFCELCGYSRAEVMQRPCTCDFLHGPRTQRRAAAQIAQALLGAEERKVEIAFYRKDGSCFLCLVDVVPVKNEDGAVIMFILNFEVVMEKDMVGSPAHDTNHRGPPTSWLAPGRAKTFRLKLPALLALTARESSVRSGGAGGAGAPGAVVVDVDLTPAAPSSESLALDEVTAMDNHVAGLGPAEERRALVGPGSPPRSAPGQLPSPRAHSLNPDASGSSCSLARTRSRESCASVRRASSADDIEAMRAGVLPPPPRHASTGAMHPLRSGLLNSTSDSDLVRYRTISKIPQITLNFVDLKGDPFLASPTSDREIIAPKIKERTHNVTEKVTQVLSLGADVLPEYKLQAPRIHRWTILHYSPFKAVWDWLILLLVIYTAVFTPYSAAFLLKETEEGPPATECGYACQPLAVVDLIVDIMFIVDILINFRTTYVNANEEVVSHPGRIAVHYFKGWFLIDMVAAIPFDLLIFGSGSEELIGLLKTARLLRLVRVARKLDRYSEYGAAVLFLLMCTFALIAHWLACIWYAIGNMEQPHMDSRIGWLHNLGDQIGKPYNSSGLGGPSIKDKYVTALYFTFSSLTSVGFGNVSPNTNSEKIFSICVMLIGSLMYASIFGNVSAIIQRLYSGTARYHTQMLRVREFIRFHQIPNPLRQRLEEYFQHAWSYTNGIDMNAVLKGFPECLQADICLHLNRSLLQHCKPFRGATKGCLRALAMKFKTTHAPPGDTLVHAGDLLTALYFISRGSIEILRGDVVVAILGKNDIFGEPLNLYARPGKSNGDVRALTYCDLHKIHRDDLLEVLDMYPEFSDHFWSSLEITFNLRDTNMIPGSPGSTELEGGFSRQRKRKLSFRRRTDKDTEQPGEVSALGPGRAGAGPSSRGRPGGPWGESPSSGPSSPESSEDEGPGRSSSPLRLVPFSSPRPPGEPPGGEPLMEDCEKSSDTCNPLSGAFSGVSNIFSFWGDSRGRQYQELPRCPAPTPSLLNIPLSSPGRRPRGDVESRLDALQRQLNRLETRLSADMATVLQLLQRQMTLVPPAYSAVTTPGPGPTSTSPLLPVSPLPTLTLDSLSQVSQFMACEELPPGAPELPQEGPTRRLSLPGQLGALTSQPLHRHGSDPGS
Muscarinic acetylcholine receptor M3, sequence (P20309 whole entry): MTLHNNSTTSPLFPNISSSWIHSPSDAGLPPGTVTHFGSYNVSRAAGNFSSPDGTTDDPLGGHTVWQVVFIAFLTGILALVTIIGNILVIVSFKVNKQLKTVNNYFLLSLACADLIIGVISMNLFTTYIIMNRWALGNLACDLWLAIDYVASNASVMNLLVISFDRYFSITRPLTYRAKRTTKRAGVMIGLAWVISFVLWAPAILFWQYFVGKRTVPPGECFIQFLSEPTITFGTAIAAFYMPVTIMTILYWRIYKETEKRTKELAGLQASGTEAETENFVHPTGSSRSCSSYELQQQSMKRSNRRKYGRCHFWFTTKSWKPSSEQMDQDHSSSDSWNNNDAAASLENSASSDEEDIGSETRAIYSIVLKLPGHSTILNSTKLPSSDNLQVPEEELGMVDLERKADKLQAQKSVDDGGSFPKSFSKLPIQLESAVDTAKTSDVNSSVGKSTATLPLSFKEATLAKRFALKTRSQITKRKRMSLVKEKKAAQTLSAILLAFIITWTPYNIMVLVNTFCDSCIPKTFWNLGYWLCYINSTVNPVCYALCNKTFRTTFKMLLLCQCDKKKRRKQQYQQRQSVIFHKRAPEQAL
Melanin-concentrating hormone receptor 1 (Rattus norvegicus), sequence (P97639 whole entry): as the sequence (P97639 whole entry, looked up) above
CYP3A4, sequence (P08684 whole entry): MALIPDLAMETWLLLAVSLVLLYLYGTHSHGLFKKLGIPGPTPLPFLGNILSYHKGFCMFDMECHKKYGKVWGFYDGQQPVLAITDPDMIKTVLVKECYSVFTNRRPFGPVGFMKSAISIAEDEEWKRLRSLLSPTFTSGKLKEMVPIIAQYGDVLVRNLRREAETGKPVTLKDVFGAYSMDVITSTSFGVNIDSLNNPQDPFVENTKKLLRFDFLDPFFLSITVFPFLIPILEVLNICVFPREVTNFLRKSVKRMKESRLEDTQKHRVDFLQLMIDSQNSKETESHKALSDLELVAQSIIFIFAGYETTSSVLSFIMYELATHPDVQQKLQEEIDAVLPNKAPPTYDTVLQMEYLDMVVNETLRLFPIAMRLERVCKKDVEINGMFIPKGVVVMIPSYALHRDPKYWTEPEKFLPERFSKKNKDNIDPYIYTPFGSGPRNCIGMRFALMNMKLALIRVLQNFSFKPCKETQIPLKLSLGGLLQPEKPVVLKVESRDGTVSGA
CYP2D6, sequence (P10635 whole entry): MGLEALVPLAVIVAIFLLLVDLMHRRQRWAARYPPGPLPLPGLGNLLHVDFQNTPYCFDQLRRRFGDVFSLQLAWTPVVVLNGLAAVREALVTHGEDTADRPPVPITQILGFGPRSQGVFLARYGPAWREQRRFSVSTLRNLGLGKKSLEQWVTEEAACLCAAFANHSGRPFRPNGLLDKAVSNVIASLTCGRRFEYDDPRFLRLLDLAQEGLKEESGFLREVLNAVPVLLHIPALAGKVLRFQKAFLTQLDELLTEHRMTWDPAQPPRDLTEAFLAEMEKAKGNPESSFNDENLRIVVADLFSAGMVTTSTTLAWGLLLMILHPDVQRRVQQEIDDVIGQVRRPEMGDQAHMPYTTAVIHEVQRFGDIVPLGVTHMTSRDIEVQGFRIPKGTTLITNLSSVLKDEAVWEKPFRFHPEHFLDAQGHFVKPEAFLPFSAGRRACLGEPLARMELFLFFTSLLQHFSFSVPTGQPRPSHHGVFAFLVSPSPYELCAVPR

Row | SMILES | Ki [1] | CLint scaled [2] | further results
1 | CN[C@@H]1CCN(c2ccc(-n3ncc4cc(-c5ccc(C(F)(F)F)cc5)ccc4c3=O)cn2)C1 | 10 nM | 6 mL/min/kg | –
2 | CCN[C@H]1CCN(c2ccc(-n3ncc4cc(-c5ccc(Cl)cc5)ccc4c3=O)cn2)C1 | 1.9 nM | 9.2 mL/min/kg | –
3 | CN(C)[C@H]1CCN(c2ccc(-n3ncc4cc(-c5ccc(C(F)(F)F)cc5)sc4c3=O)cn2)C1 | 4.4 nM | 18 mL/min/kg | –
4 | CN[C@H]1CCN(c2ccc(-n3ncc4cc(-c5ccc(C(F)(F)F)cc5)ccc4c3=O)cn2)C1 | 8.4 nM | 26 mL/min/kg | –
5 | CN[C@@H]1CCN(c2ccc(-n3ncc4cc(-c5ccc(F)cc5)sc4c3=O)cn2)C1 | 2.5 nM | 8.2 mL/min/kg | –
6 | CN[C@H]1CCN(c2ccc(-n3ncc4cc(-c5ccc(OC)cc5C)ccc4c3=O)cn2)C1 | 11 nM | 8.8 mL/min/kg | –
7 | CN[C@@H]1CCN(c2ccc(-n3ncc4cc(-c5ccc(OC)cc5)sc4c3=O)cn2)C1 | 1.3 nM | 720 mL/min/kg | –
8 | O=c1c2ccc(-c3ccc(Cl)cc3)cc2cnn1-c1ccc(N2CC[C@H](N3CCCC3)C2)nc1 | 1.6 nM | 16 mL/min/kg | –
9 | CCc1ccc(-c2cc3cnn(-c4ccc(N5CC[C@@H](NC)C5)nc4)c(=O)c3s2)cc1 | 2.6 nM | 155 mL/min/kg | –
10 | CNC1CCN(c2ccc(NC(=O)c3ccc(-c4ccccc4)cc3)cn2)C1 (stereo not given) | – | – | Ki [3]: 200 nM
11 | CN[C@H]1CCN(c2ccc(-n3ncc4cc(-c5ccc(F)cc5)sc4c3=O)cn2)C1 | 2 nM | 12 mL/min/kg | –
12 | CN(C)[C@H]1CCN(c2ccc(-n3ncc4cc(-c5ccc(C(F)(F)F)cc5)n(C)c4c3=O)cn2)C1 | 14 nM | 48 mL/min/kg | –
13 | CN[C@@H]1CCN(c2ccc(-n3ncc4cc(-c5ccc(Cl)cc5)ccc4c3=O)cn2)C1 | 1.5 nM | 12 mL/min/kg | –
14 | CN[C@H]1CCN(c2ccc(-n3ncc4cc(-c5ccc(Cl)cc5)ccc4c3=O)cn2)C1 | 1.2 nM | 8.9 mL/min/kg | concentration at 1 h [4]: 94 ng/g; Vd [5]: 14 L/kg; Cmax [6]: 140 ng/mL; IC50 [7]: 8.5 nM; bioavailability [8]: 22%; Kp at 1 h [9]: 7.8; Kp at 4 h [10]: 23; half-life [11]: 9.4 h; concentration at 4 h [12]: 1700 ng/g; clearance [13]: 17 mL/min/kg; AUC [14]: 2200 ng·h/mL
15 | CN(C)[C@@H]1CCN(c2ccc(-n3ncc4cc(-c5ccc(Cl)cc5)ccc4c3=O)cn2)C1 | 1.1 nM | 21 mL/min/kg | –
16 | CN(C)[C@H]1CCN(c2ccc(-n3ncc4cc(-c5ccc(C(F)(F)F)cc5)[se]c4c3=O)cn2)C1 | – | 27 mL/min/kg | inhibition [15]: 28%
17 | CN[C@@H]1CCN(c2ccc(-n3ncc4cc(-c5ccc(Cl)cc5)sc4c3=O)cn2)C1 | 1.9 nM | 8.4 mL/min/kg | –
18 | CN[C@H]1CCN(c2ccc(-n3ncc4cc(-c5ccc(C(F)(F)F)cc5)sc4c3=O)cn2)C1 | 3.1 nM | – | –
19 | CN[C@@H]1CCN(c2ccc(-n3ncc4cc(-c5ccc(C(F)(F)F)cc5)sc4c3=O)cn2)C1 | 3.3 nM | 8.5 mL/min/kg | Selectivity ratio [16]: 50; concentration at 1 h [4]: 190 ng/g; IC50 [17]: 1800 nM; Vd [5]: 4.1 L/kg; inhibition at 5 µM (CYP3A4): < 10%; Ki [18]: 160 nM; Cmax [6]: 500 ng/mL; IC50 [7]: 7.7 nM; inhibition at 5 µM (CYP2D6): < 10%; bioavailability [8]: 24%; concentration at 24 h [19]: 280 nM; Ki [20]: 260 nM; Kp at 1 h [9]: 1.4; Kp at 4 h [10]: 3.1; half-life [11]: 11 h; concentration at 4 h [12]: 1200 ng/g; clearance [13]: 4.3 mL/min/kg; concentration at 336 h [21]: 790 nM; AUC [14]: 8400 ng·h/mL
20 | CN(C)[C@H]1CCN(c2ccc(-n3ncc4cc(-c5ccc(C(F)(F)F)cc5)oc4c3=O)cn2)C1 | 21 nM | 28 mL/min/kg | –
21 | CN(C)[C@H]1CCN(c2ccc(-n3ncc4cc(-c5ccc(Cl)cc5)ccc4c3=O)cn2)C1 | 1.1 nM | 12 mL/min/kg | –
